Test results taken from ChEMBL document CHEMBL3792374, “Discovery of a ring-opened derivative of 3-n-butylphthalide bearing NO/H2S-donating moieties as a potential anti-ischemic stroke agent” (Eur J Med Chem, 2016).
Calls of active or inactive are those of the source. The rule behind the calls is not given here.

Key:
[1] = Induction of nitric oxide release in potassium phosphate buffer at pH 7.4 at 0.1 mM after 75 mins by Griess assay; type: physicochemical; conditions: pH 7.4, 1.25 h, 100 µM
In short: (§1)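 Compound (0.1 mM) in PBS pH 7.4 containing 2% DMSO and 5.0 mM L-cysteine was held at 37 °C for 15–300 min. Samples were taken every 15 min up to 120 min, then every 30 min. Each sample was reacted with Griess reagent for 10 min at 37 °C and absorbance read at 540 nm. Nitrite was quantified from a nitrite standard curve. Means reported; intra-group variation <10%.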

[2] = Induction of nitric oxide release in potassium phosphate buffer at pH 7.4 at 0.1 mM after 240 mins by Griess assay; type: physicochemical; conditions: pH 7.4, 4 h, 100 µM; in short: as §1
[3] = Induction of nitric oxide release in potassium phosphate buffer at pH 7.4 at 0.1 mM after 90 mins by Griess assay; type: physicochemical; conditions: pH 7.4, 1.5 h, 100 µM; in short: as §1
Rattus norvegicus [4] = assay: Antioxidant activity in Sprague-Dawley rat brain tissue model of transient middle cerebral artery occlusion stroke model assessed as increase in glutathione peroxidase levels per mg of protein at 380 mg/kg […] measured 24 hrs after reperfusion by DTNB assay relative to control; type: functional
Rattus norvegicus [5] = assay: Antioxidant activity in Sprague-Dawley rat brain tissue model of transient middle cerebral artery occlusion stroke model assessed as glutathione levels per mg of protein at 380 mg/kg administered via oral gavage for 7 days after ischemia onset measured 24 hrs after reperfusion by DTNB assay (reference value: 23.47 nmol); type: functional; conditions: in the assay text read “before ischemia onset” for “after ischemia onset”
In short: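 Male SD rats (280–320 g; n = 12 per group) were gavaged daily for 7 days, with 0.5% CMC-Na as vehicle. Two hours after the last dose they were anesthetized with chloral hydrate (300 mg/kg ip) and underwent 2 h MCAO followed by reperfusion. Brains were taken 24 h after reperfusion, rinsed in cold saline and stored at −70 °C. Protein was quantified, then GSH, SOD, GSH-Px and MDA were measured by kits. Mean ± SD, n = 6, ANOVA/Tukey.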

Liver [6] = assay: Induction of hydrogen sulfide release in rat liver homogenate at 100 uM after 30 mins by microplate reader method (reference value: 1.03 to 1.21%); type: functional, tissue-based
In short: (§2)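 Compound was incubated at 37 °C for 0–90 min with fresh rat liver homogenate. The reaction was stopped with 1% zinc acetate and 10% trichloroacetic acid. N,N-dimethyl-p-phenylenediamine sulfate in 7.2 M HCl and FeCl3 in 1.2 M HCl were added, and absorbance was read at 670 nm after 10 min. Values were calculated against an NaHS standard curve as cumulative % conversion to H2S, n = 6.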

[7] = Induction of nitric oxide release in potassium phosphate buffer at pH 7.4 at 0.1 mM after 60 mins by Griess assay; type: physicochemical; conditions: pH 7.4, 1 h, 100 µM; in short: as §1
[8] = Induction of nitric oxide release in potassium phosphate buffer at pH 7.4 at 0.1 mM after 30 mins by Griess assay; type: physicochemical; conditions: pH 7.4, 0.5 h, 100 µM; in short: as §1
[9] = Antiplatelet activity in rabbit platelet-rich plasma assessed as inhibition of ADP-induced platelet aggregation at 0.1 mM preincubated for 5 mins followed by addition of ADP measured within 5 mins by Borns turbidimetric method in presence of nitric oxide scavenger carboxy-PTIO; type: functional; conditions: Oryctolagus cuniculus
In short: (§3)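 Rabbit carotid blood was citrated (3.8%, 9:1). PRP was obtained at 500 g for 10 min and PPP at 3000 g for 10 min. PRP was preincubated in duplicate for 5 min at 37 °C with 0.1 mM compound, plus carboxy-PTIO or BSS where indicated. ADP was then added and maximal light transmission recorded within 5 min, within 3 h of blood collection. Inhibition % was calculated versus control. Mean ± SD of three independent experiments.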

Rattus norvegicus [10] = assay: Neuroprotective activity in Sprague-Dawley rat model of transient middle cerebral artery occlusion stroke model assessed as reduction in neurological deficit at 380 mg/kg […] measured 24 hrs after middle cerebral artery occlusion by Longa's method; type: functional, organism-based
Rattus norvegicus [11] = assay: Antioxidant activity in Sprague-Dawley rat brain tissue model of transient middle cerebral artery occlusion stroke model assessed as increase in glutathione levels per mg of protein at 80 mg/kg […] measured 24 hrs after reperfusion by DTNB assay (reference value: 23.47 nmol); type: functional
[12] = Antiplatelet activity in rabbit platelet-rich plasma assessed as inhibition of ADP-induced platelet aggregation at 0.1 mM preincubated for 5 mins followed by addition of ADP measured within 5 mins by Borns turbidimetric method in presence of H2S scavenger BSS; type: functional; conditions: Oryctolagus cuniculus; in short: as §3
Liver [13] = assay: Induction of hydrogen sulfide release in rat liver homogenate at 100 uM after 90 mins by microplate reader method (reference value: 1.03 to 1.21%); type: functional, tissue-based; in short: as §2

CCCCC(OC(=O)CN1CCN(CCCCCOc2ccc(-c3cc(=S)ss3)cc2)CC1)c1ccccc1C(=O)Oc1ccc(/C=C/C(=O)OCCO[N+](=O)[O-])cc1OC (racemic) gave an Activity [1] of 8.48 µM, an Activity [2] of 10.35 µM and an Activity [3] of 9.14 µM. The Activity (Rattus norvegicus [4]) was 69.26%, the Activity (Rattus norvegicus [5]) was 28.05 nmol and the Activity (Liver [6]) was 3.04%. The Activity [7] was 8.03 µM, the Activity [8] was 5.48 µM and the inhibition at 100 µM [9] was 29.1%. For the same molecule, the Activity (Rattus norvegicus [10]) was “Active”, the Activity (Rattus norvegicus [11]) was 25.22 nmol and the inhibition at 100 µM [12] was 20.9%. The Activity (Liver [13]) was 4.4%.
